Data taken from article PMC11315854 (Drugs in R&D, 2024).
Like-named read-outs stand apart in the source and are kept apart here. Blank lines part the entries; values can stand above or below the compound they belong to.

Experiments:
[1] = Unbound fraction in humans; assay type: in vitro ADME; details: human, plasma
[2] = tested on: pAkt; assay type: in vivo, human; details: patients
Summary of the method: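 Blood drawn pre-dose and 1, 3, 8 and 24 h post-dose on day 1 from phase 1 patients (n = 37). pAkt in platelet-rich plasma measured by MSD assay and expressed as % of baseline. Concentrations predicted from individual population-PK parameters. Indirect response model (inhibition of pAkt formation) fitted, with Imax and γ1 fixed at 1, proportional error and IIV on IC50.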

[3] = tested on: 786-O cell line; details: in vitro, cancer cell lines; cited from earlier work
[4] = tested on: 786-O human renal cell adenocarcinoma (RCC) xenografts; assay: Integrated PK–PD–efficacy model, tumor volume in 786-O xenograft mice; assay type: in vivo; details: 786-O xenografts
Summary of the method: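 Female beige nude XID mice bearing subcutaneous 786-O tumour fragments. Grouped at 100–300 mm3 (mean 181 mm3). Dosed PO QD for 17 days in MCT (0.5% methylcellulose, 0.2% Tween 80), vehicle or 0.008–11 mg/kg, n = 6. Caliper volumes taken pre-dose and at 72–408 h. Inhibition predicted from mouse PK and PK–PD models. All groups fitted simultaneously to growth/shrinkage model with sigmoid Ks.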

[5] = tested on: advanced solid tumors; assay type: in vivo, human
Summary of the method: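 Phase 1 dose-escalation patients with advanced solid tumours or NHL, oral 2–200 mg (QD, 3-weeks-on/1-week-off, or QW). Lesions imaged by CT or MRI at baseline, after cycles 1 and 2, then every two cycles. Tumour size linked to predicted %pAkt inhibition via growth/shrinkage model with sigmoid Ks. Individual PK and dosing records used, with individual or typical IC50. All doses fitted simultaneously.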

[6] = Mouse pharmacokinetic model; assay type: in vivo, mice
Summary of the method: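 Mean plasma concentration–time data from nude mice given single oral 1, 5 or 10 mg/kg (n = 27 per dose), taken from earlier work. Sampling pre-dose and at 0.083–24 h. Linear one-compartment model with first-order oral absorption fitted simultaneously across doses to estimate ka, CL/F and V/F, with RSE%.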

[7] = Unbound fraction in mice; assay type: in vitro ADME; details: mouse, plasma
[8] = tested on: pAkt (serine 473); assay type: in vivo, mice
[9] = tested on: pAkt; details: patients, doses ≥ 16 mg; cited from earlier work
[10] = Patient population pharmacokinetic model; assay type: in vivo, human
Summary of the method: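 Phase 1 3+3 dose-escalation patients. Single oral dose on day 1, 1-week washout, then QD, 3-weeks-on/1-week-off, or QW. Plasma sampled intensively in cycle 1 and pre-dose in later cycles. Assayed by LC–MS/MS (LLOQ 0.5 ng/mL). Two-compartment nonlinear mixed-effects model with first-order absorption, exponential IIV and proportional residual error, fitted in NONMEM.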

[11] = tested on: Gli mRNA; details: preclinical models of the hedgehog pathway; cited from earlier work
[12] = nude mice, single PO 1, 5 and 10 mg/kg, one-compartment model

fraction unbound [1]: 0.388
linearity of pharmacokinetics over the range of doses tested ([6]; mice, PO 1, 5 and 10 mg/kg): linear
absorption rate constant (ka), estimate (RSE%) [6, 12]: 1.1 (36.4%) h^−1
apparent volume of distribution after oral dosing (V/F), estimate (RSE%) [6, 12]: 1.13 (17.3%) L/kg
k el ([6]; nude, mouse, plasma, oral): 8.33e-05 s⁻¹
fraction unbound [7]: 0.294
k el ([10]; human, plasma, oral): 2.78e-05 s⁻¹
CL/F ([10]; human, plasma, po): 5.07 mL/min/kg
absorption lagged time estimate (RSE%) ([10]; patients, n = 146, oral dosing): 0.465 (0.43%) h
absorption rate constant (ka), population typical value (RSE%) ([10]; patients, n = 146, oral dosing): 3.35 (16.8%) h^−1
apparent intercompartmental clearance (CLd/F), population typical value (RSE%) ([10]; patients, n = 146, oral dosing): 5.93 (8.53%) L/h
apparent oral clearance (CL/F), population typical value (RSE%) ([10]; patients, n = 146, oral dosing, two-compartment model): 21.3 (4.28%) L/h
SMILES: Cc1c(CN2CCN(C(=O)[C@H](C)O)CC2)sc2c(N3CCOCC3)nc(-c3cnc(N)nc3)nc12 [apitolisib]
kin (rate of biomarker production) ([2]; platelet-rich plasma pAkt): 88,699 %/h
effect on pAkt in plasma with increasing doses ([2]; platelet-rich plasma, 2–70 mg): dose-dependent decrease
peak suppression of the platelet pAkt ([2]; platelet-rich plasma, doses ≥ 12 mg): 90%
Imax (maximum inhibition of %pAkt) ([2]; fixed in model): 1 (fix)
kout (first-order rate constant describing biomarker loss) ([2]; kout = kin/%pAkt(0), baseline 100%): 886.99 h⁻¹
responsiveness of 786-O cell line compared with other tumor types such as MCF-7 [3]: less responsive
Kmax (maximum value of tumor shrinkage rate constant Ks) [4]: 0.0194 h⁻¹
Kg (net tumor growth rate constant) ([4]; QD PO 17 days, 0.008–11 mg/kg): 0.0057 h⁻¹
KI50 (I where Ks is 50% of Kmax) ([4]; pAkt in tumor tissue): 67.2 %pAKT inhibition
constant pAkt inhibition necessary to achieve tumor stasis (Ks = Kg) ([4]; tumor tissue pAkt): 61%
Kmax (maximum value of tumor shrinkage rate constant Ks) ([5]; patients with advanced solid tumors): 0.0142 1/week
Kg (net tumor growth rate constant) ([5]; patients with advanced solid tumors, 2–200 mg): 0.0097 1/week
KI50 (I where Ks is 50% of Kmax) ([5]; patients, pAkt in surrogate plasma): 58.0 %pAKT inhibition
constant pAkt inhibition necessary to achieve tumor stasis (Ks = Kg) ([5]; patients, platelet-rich plasma pAkt): 65%
pAkt reduction in tumor ([8]; 786-O tumor-bearing mice, single oral 0.3 mg/kg): very weak
duration of sustained pAkt suppression in tumor ([8]; 786-O tumor-bearing mice, single oral 3 mg/kg): 6 h
duration of sustained pAkt suppression in tumor ([8]; 786-O tumor-bearing mice, single oral 10 mg/kg): 12 h
effect on pAkt in tumors across doses ([8]; 786-O tumor-bearing mice, single oral 0.3, 3 and 10 mg/kg): dose-dependent decrease
kin (rate of biomarker production) ([8]; 786-O xenograft mice, tumor tissue pAkt): 88,698 %/h
Imax (maximum inhibition of %pAkt) ([8]; 786-O xenograft mice, fixed in model): 1 (fix)
kout (first-order rate constant describing biomarker loss) ([8]; 786-O xenograft mice, kout = kin/%pAkt(0), baseline 100%): 886.98 h⁻¹
reduction in platelet-rich plasma PD markers, including pAkt [9]: ≥ 90%
body-weight-normalized apparent volume of the central compartment (V1/F) ([10]; patients, assuming reference body weight of 70 kg): 3.01 L/kg

SMILES: CS(=O)(=O)c1ccc(C(=O)Nc2ccc(Cl)c(-c3ccccn3)c2)c(Cl)c1 [vismodegib]
minimum Gli mRNA inhibition needed for tumor growth inhibition [11]: ~50%
